Laboratory results taken from ChEMBL document CHEMBL1629653, “CMY-31 and CMY-36 cephalosporinases encoded by ColE1-like plasmids” (Antimicrob Agents Chemother, 2009).
Converted amounts (≈) assume the structure as drawn.

Assays:
[1] = molecular target: Class C beta-lactamase CMY-36 (Klebsiella pneumoniae, UniProt Q48435); assay: Inhibition of Klebsiella pneumoniae HP205 cephalosporinase CMY-36 by UV spectrophotometer in presence of 100 uM of cephalothin
[2] = Inhibition of CMY-2 by UV spectrophotometer in presence of 100 uM of cephalothin
Escherichia coli [3] = assay: Antimicrobial activity against Escherichia coli DH5[alpha] harboring pB-c36 plasmid expressing cephalosporinase CMY-36 by agar dilution method; format: functional
Escherichia coli [4] = assay: Antimicrobial activity against Escherichia coli DH5[alpha] harboring pB-c2 plasmid expressing cephalosporinase CMY-2 by agar dilution method; format: functional
Escherichia coli [5] = assay: Antimicrobial activity against Escherichia coli DH5[alpha] harboring pBCSK plasmid by agar dilution method; format: functional
Escherichia coli [6] = assay: Antimicrobial activity against Escherichia coli DH5[alpha] harboring pB-c31 plasmid expressing cephalosporinase CMY-31 by agar dilution method; format: functional
Klebsiella pneumoniae [7] = assay: Antimicrobial activity against Klebsiella pneumoniae HP205 expressing CMY-36 cephalosporinase by agar dilution method; format: functional
Procedure, shortened: (§1)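 MICs of β-lactams determined by agar dilution against the clinical isolates.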

Escherichia coli [8] = assay: Antimicrobial activity against Escherichia coli DH5[alpha] transformant harboring pA172 plasmid expressing cephalosporinase CMY-31 by agar dilution method; format: functional
[9] = Antimicrobial activity against Salmonella enterica serotype Newport AM17274 expressing CMY-31 cephalosporinase by agar dilution method; format: functional, Salmonella enterica subsp. enterica serovar Newport; procedure, shortened: as §1
Escherichia coli [10] = assay: Antimicrobial activity against Escherichia coli DH5[alpha] transformant harboring pH205 plasmid expressing cephalosporinase CMY-36 by agar dilution method; format: functional
Escherichia coli [11] = assay: Antimicrobial activity against Escherichia coli DH5[alpha] harboring pB-c36 plasmid expressing cephalosporinase CMY-36 by agar dilution method in presence of clavulanic acid; format: functional
[12] = Antimicrobial activity against Salmonella enterica serotype Newport AM17274 expressing CMY-31 cephalosporinase by agar dilution method in presence of clavulanic acid; format: functional, Salmonella enterica subsp. enterica serovar Newport; procedure, shortened: as §1
Escherichia coli [13] = assay: Antimicrobial activity against Escherichia coli DH5[alpha] transformant harboring pH205 plasmid expressing cephalosporinase CMY-36 by agar dilution method in presence of clavulanic acid; format: functional
Escherichia coli [14] = assay: Antimicrobial activity against Escherichia coli DH5[alpha] transformant harboring pA172 plasmid expressing cephalosporinase CMY-31 by agar dilution method in presence of clavulanic acid; format: functional
Escherichia coli [15] = assay: Antimicrobial activity against Escherichia coli DH5[alpha] harboring pBCSK plasmid by agar dilution method in presence of clavulanic acid; format: functional
Klebsiella pneumoniae [16] = assay: Antimicrobial activity against Klebsiella pneumoniae HP205 expressing CMY-36 cephalosporinase by agar dilution method in presence of clavulanic acid in presence of clavulanic acid; format: functional; procedure, shortened: as §1
Escherichia coli [17] = assay: Antimicrobial activity against Escherichia coli DH5[alpha] harboring pB-c31 plasmid expressing cephalosporinase CMY-31 by agar dilution method in presence of clavulanic acid; format: functional
Escherichia coli [18] = assay: Antimicrobial activity against Escherichia coli DH5[alpha] harboring pB-c2 plasmid expressing cephalosporinase CMY-2 by agar dilution method in presence of clavulanic acid; format: functional
[19] = Antimicrobial activity against Salmonella enterica serotype Newport AM17274 expressing CMY-31 cephalosporinase by agar dilution method in presence of Tazobactam; format: functional, Salmonella enterica subsp. enterica serovar Newport
Escherichia coli [20] = assay: Antimicrobial activity against Escherichia coli DH5[alpha] transformant harboring pA172 plasmid expressing cephalosporinase CMY-31 by agar dilution method in presence of Tazobactam; format: functional
Escherichia coli [21] = assay: Antimicrobial activity against Escherichia coli DH5[alpha] harboring pBCSK plasmid by agar dilution method in presence of Tazobactam; format: functional
Klebsiella pneumoniae [22] = assay: Antimicrobial activity against Klebsiella pneumoniae HP205 expressing CMY-36 cephalosporinase by agar dilution method in presence of Tazobactam; format: functional
Escherichia coli [23] = assay: Antimicrobial activity against Escherichia coli DH5[alpha] harboring pB-c31 plasmid expressing cephalosporinase CMY-31 by agar dilution method in presence of Tazobactam; format: functional
Escherichia coli [24] = assay: Antimicrobial activity against Escherichia coli DH5[alpha] transformant harboring pH205 plasmid expressing cephalosporinase CMY-36 by agar dilution method in presence of Tazobactam; format: functional
Escherichia coli [25] = assay: Antimicrobial activity against Escherichia coli DH5[alpha] harboring pB-c36 plasmid expressing cephalosporinase CMY-36 by agar dilution method in presence of Tazobactam; format: functional
Escherichia coli [26] = assay: Antimicrobial activity against Escherichia coli DH5[alpha] harboring pB-c2 plasmid expressing cephalosporinase CMY-2 by agar dilution method in presence of Tazobactam; format: functional

Sequence of Class C beta-lactamase CMY-36 (Q48435 whole entry): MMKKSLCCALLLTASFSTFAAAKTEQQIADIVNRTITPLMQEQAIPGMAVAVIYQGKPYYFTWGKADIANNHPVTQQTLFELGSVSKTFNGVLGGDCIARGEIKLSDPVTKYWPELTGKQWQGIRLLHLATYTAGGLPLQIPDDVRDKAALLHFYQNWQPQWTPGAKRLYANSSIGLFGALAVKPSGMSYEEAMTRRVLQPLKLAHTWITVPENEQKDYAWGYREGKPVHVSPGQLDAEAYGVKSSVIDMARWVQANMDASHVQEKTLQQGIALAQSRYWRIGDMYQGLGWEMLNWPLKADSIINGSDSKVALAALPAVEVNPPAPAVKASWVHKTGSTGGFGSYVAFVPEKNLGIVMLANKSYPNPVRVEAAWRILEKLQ

Row | SMILES | MIC (Escherichia coli [3]) [µg/mL] | MIC (Escherichia coli [4]) [µg/mL] | MIC (Escherichia coli [5]) [µg/mL] | MIC (Escherichia coli [6]) [µg/mL] | MIC (Klebsiella pneumoniae [7]) [µg/mL] | MIC (Escherichia coli [8]) [µg/mL] | MIC [9] [µg/mL] | MIC (Escherichia coli [10]) [µg/mL] | further results
1 | Cc1onc(-c2ccccc2Cl)c1C(=O)N[C@@H]1C(=O)N2[C@@H]1SC(C)(C)[C@@H]2C(=O)O [CLOXACILLIN] |  |  |  |  |  |  |  |  | IC50 [1]: 4 nM; IC50 [2]: 4 nM
2 | CC1(C)S[C@@H]2[C@H](NC(=O)[C@H](C(=O)O)c3ccsc3)C(=O)N2[C@H]1C(=O)O [TICARCILLIN] | > 256 | > 256 | 2 (≈ 5.2 µM) | > 256 | > 256 | > 256 | > 256 | > 256 | 
3 | CO/N=C(\C(=O)N[C@@H]1C(=O)N2C(C(=O)O)=C(CSc3nc(=O)c(O)nn3C)CS[C@H]12)c1csc(N)n1 [CEFTRIAXONE] | 128 (≈ 231 µM) | 128 (≈ 231 µM) | 0.12 (≈ 0.216 µM) | 256 (≈ 462 µM) | 32 (≈ 57.7 µM) | 32 (≈ 57.7 µM) | 16 (≈ 28.9 µM) | 64 (≈ 115 µM) | 
4 | C[C@@H](O)[C@H]1C(=O)N2C(C(=O)O)=C(SCCNC=N)C[C@H]12 [IMIPENEM ANHYDROUS] | 0.5 (≈ 1.67 µM) | 0.5 (≈ 1.67 µM) |  | 0.5 (≈ 1.67 µM) | 0.5 (≈ 1.67 µM) | 0.5 (≈ 1.67 µM) | 0.25 (≈ 0.835 µM) | 0.5 (≈ 1.67 µM) | 
5 | CO/N=C(\C(=O)N[C@@H]1C(=O)N2C(C(=O)[O-])=C(C[N+]3(C)CCCC3)CS[C@H]12)c1csc(N)n1 | 0.25 (≈ 0.52 µM) | 0.25 (≈ 0.52 µM) |  | 0.25 (≈ 0.52 µM) |  | 0.12 (≈ 0.25 µM) | 0.12 (≈ 0.25 µM) | 0.25 (≈ 0.52 µM) | 
6 | CO/N=C(\C(=O)N[C@@H]1C(=O)N2C(C(=O)O)=C(COC(C)=O)CS[C@H]12)c1csc(N)n1 [CEFOTAXIME] | 128 (≈ 281 µM) | 128 (≈ 281 µM) | 0.12 (≈ 0.263 µM) | 128 (≈ 281 µM) | 32 (≈ 70.3 µM) | 32 (≈ 70.3 µM) | 32 (≈ 70.3 µM) | 32 (≈ 70.3 µM) | 
7 | C[C@]1(/C=C\C#N)[C@H](C(=O)O)N2C(=O)C[C@H]2S1(=O)=O |  |  |  |  |  |  |  |  | IC50 [1]: 300 nM; IC50 [2]: 300 nM
8 | CO/N=C(\C(=O)N[C@@H]1C(=O)N2C(C(=O)O)=C(COC(N)=O)CS[C@H]12)c1ccco1 [CEFUROXIME] | > 256 | > 256 | 2 (≈ 4.71 µM) | > 256 | > 256 | > 256 | > 256 | > 256 | 
9 | CC(C)(O/N=C(\C(=O)N[C@@H]1C(=O)N2C(C(=O)[O-])=C(C[n+]3ccccc3)CS[C@H]12)c1csc(N)n1)C(=O)O [CEFTAZIDIME] | 256 (≈ 468 µM) | 256 (≈ 468 µM) | 0.5 (≈ 0.915 µM) | 256 (≈ 468 µM) | 64 (≈ 117 µM) | 128 (≈ 234 µM) | 32 (≈ 58.5 µM) | 128 (≈ 234 µM) | 
10 | CC1(C)S[C@@H]2[C@H](NC(=O)[C@H](N)c3ccc(O)cc3)C(=O)N2[C@H]1C(=O)O [AMOXICILLIN] | > 256 | > 256 | 2 (≈ 5.47 µM) | > 256 | > 256 | > 256 | > 256 | > 256 | MIC (Escherichia coli [11]): > 64 µg/mL; MIC [12]: > 64 µg/mL; MIC (Escherichia coli [13]): > 64 µg/mL; MIC (Escherichia coli [14]): > 64 µg/mL; MIC (Escherichia coli [15]): 2 µg/mL; MIC (Klebsiella pneumoniae [16]): > 64 µg/mL; MIC (Escherichia coli [17]): > 64 µg/mL; MIC (Escherichia coli [18]): > 64 µg/mL
11 | CCN1CCN(C(=O)N[C@@H](C(=O)N[C@@H]2C(=O)N3[C@@H]2SC(C)(C)[C@@H]3C(=O)O)c2ccccc2)C(=O)C1=O [PIPERACILLIN] | 256 (≈ 495 µM) | 256 (≈ 495 µM) | 1 (≈ 1.93 µM) | 256 (≈ 495 µM) | 128 (≈ 247 µM) | 128 (≈ 247 µM) | 64 (≈ 124 µM) | 128 (≈ 247 µM) | MIC [19]: 16 µg/mL; MIC (Escherichia coli [20]): 32 µg/mL; MIC (Escherichia coli [21]): 0.5 µg/mL; MIC (Klebsiella pneumoniae [22]): 32 µg/mL; MIC (Escherichia coli [23]): 64 µg/mL; MIC (Escherichia coli [24]): 32 µg/mL; MIC (Escherichia coli [25]): 64 µg/mL; MIC (Escherichia coli [26]): 64 µg/mL
12 | CO[C@@]1(NC(=O)Cc2cccs2)C(=O)N2C(C(=O)O)=C(COC(N)=O)CS[C@@H]21 [CEFOXITIN] | > 256 | > 256 | 4 (≈ 9.36 µM) | > 256 | > 256 | > 256 | > 256 | > 256 | 
